Data on five compounds can be found in ChEMBL document CHEMBL1148917, “Dibenzyl bromophenols with diverse dimerization patterns from the brown alga Leathesia nana” (J Nat Prod, 2004).

What all share (format): functional, cell-based
The subject of one assay is Bel-7402. Put plainly: Cytotoxicity against human Bel7402 cells after 96 hrs by MTT assay. An outline of the steps:
(§1)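 Cells grown in RPMI1640 with 10% FBS, penicillin and streptomycin at 37 °C under humidified 5% CO2; seeded at 1200 cells/well and dosed 24 h later. Five concentrations per compound in DMSO (0.1% final), three parallel wells each. After 96 h exposure, MTT conversion to formazan read at 570 nm; IC50 calculated from the readings.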
For orientation: Tetrazolium assays rely on reduction of a dye to a coloured formazan, in cell work by metabolically active cells.

Another assay relates to BGC-823. Put plainly: Cytotoxicity against human BGC823 cells after 96 hrs by MTT assay. The method, boiled down:
as §1

For the next assay, the system named is HCT-8. Put plainly: Cytotoxicity against human HCT8 cells after 96 hrs by MTT assay. The method, boiled down: as §1
The test system of a further assay is MCF7. Put plainly: Cytotoxicity against human MCF7 cells after 96 hrs by MTT assay. The method, boiled down:
as §1

Another assay has as its system A549. Put plainly: Cytotoxicity against human A549 cells after 96 hrs by MTT assay. The method, boiled down:
as §1

For `COCc1cc(O)c(O)c(Br)c1Cc1cc(O)c(O)c(Br)c1Br`, the IC50 in the assay on Bel-7402 is 0.0074 uM/ml; in the assay on BGC-823 it was 18 µM; in the assay with HCT-8 it was 5.9 µM; in the assay with MCF7 it was 4.6 µM; in the assay with A549, 5.4 µM.
`Oc1cc(Cc2cc(O)c(O)c(Br)c2Br)c(Br)c(Br)c1O`: the IC50 is over 0.0182 uM/ml in the assay with Bel-7402; 3.8 µM in the assay on BGC-823; 2.2 µM in the assay with HCT-8; 2.7 µM with MCF7; 1.8 µM in the assay on A549.
For the compound `COCc1c(Br)c(Br)c(O)c(O)c1Cc1cc(O)c(O)c(Br)c1Br`, the IC50 in the assay with Bel-7402 is 0.0048 uM/ml; in the assay on BGC-823 it was 8.8 µM; in the assay with HCT-8, over 16.8 µM; with MCF7 it was 2.7 µM; with A549, 2.5 µM.
Consider `CCOCc1cc(O)c(O)c(Br)c1Cc1cc(O)c(O)c(Br)c1Br`, for which the IC50 in the assay on Bel-7402 is 0.0055 uM/ml; with BGC-823, 4.6 µM; in the assay with HCT-8, 2.8 µM; with MCF7 it was 3.4 µM; in the assay on A549, over 19 µM.
The corresponding values for `Oc1cc(COCc2cc(O)c(O)c(Br)c2Br)c(Br)c(Br)c1O` are over 0.0019 uM/ml, 8.6 µM, 20.7 µM, 21.4 µM and over 19.5 µM.
